# “And” between values parts separate entries of the source, which are not always exact repeats. Equal entries are not always repeated.
# Legend:
# [1] = Optical characterization of the ELP phase diagram; assay type: physicochemical; details: for Tt (observed transition temperature): 25 μM in PBS, turbidity at 350 nm, ramp 1 °C min−1, maximum first derivative of the curve; for slope of transition temperature vs log10 concentration / y-intercept of transition temperature vs log10 concentration: log-linear regression of Tt vs concentration, 5–100 μM in PBS, mean [95% CI]; for temperature of phase separation (Figure 2 legend, approximate): optical density as a function of temperature and concentration; for Property at 37 °C: state of the protein polymer at 37 °C (soluble / nanoparticle / coacervate)
# Summary of the method: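 Turbidity (350 nm) of protein polymer solutions in PBS was recorded as a function of temperature across several concentrations. Tt was the maximum of the first derivative of the curve. Observed Tt was reported at 25 μM. Slope and intercept came from log-linear regression, Tt = m Log₁₀[C_ELP] + b. Mean [95% CI].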
# [2] = Dynamic light scattering: hydrodynamic radius and polydispersity; assay type: physicochemical; details: DLS; for nanoassembly by dynamic light scattering: below the transition temperature; for hydrodynamic radius at 37 °C: filtered through 0.2 μm cellulose acetate; for hydrodynamic radius retained below the transition temperature: 25 μM in PBS (Discussion); for temperature up to which the nanoparticles are stable: 4 to 60 °C in 1 °C increments
# Summary of the method: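 Test protein polymers at 25 μM in PBS, passed through 0.2 μm cellulose acetate filters, spun at 4 °C, 1200 rpm to clear air bubbles, and overlaid with mineral oil against evaporation. Hydrodynamic radius and polydispersity were read on a DLS plate reader from 4 to 60 °C in 1 °C steps.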
# [3] = set-up: species or system rats; details: rat, in vivo
# [4] = Negative and cryogenic transmission electron microscopy of nanoparticles; assay type: physicochemical; details: average ± 95% confidence interval
# Summary of the method: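 Samples at 25 μM, unfiltered or 0.2 μm filtered. Negative TEM used carbon-coated copper grids, excess wicked off, 2 wt% aqueous uranyl acetate stain, 100 kV. Cryo-TEM used plasma-treated lacey carbon grids plunged into liquid-nitrogen-cooled ethane, 80 kV. Sizes were averaged over three fields (>50 particles/image TEM; 20 cryo-TEM). Bilayer thickness was taken at three points per vesicle circumference. Mean ± 95% CI.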
Substance,Tt (observed transition temperature) [1] [°C],slope of transition temperature vs log10 concentration [1],y-intercept of transition temperature vs log10 concentration [1] [°C],"temperature of phase separation (Figure 2 legend, approximate) ([1]; PBS)",Property at 37 °C ([1]; PBS),nanoassembly by dynamic light scattering ([2]; 25 μM in PBS),"hydrodynamic radius at 37 °C ([2]; 25 μM in PBS, 37 °C)","Plasma clearance, CLp [3] [mL/min]","Volume of distribution, V0 [3] [mL]",hydrodynamic radius retained below the transition temperature [2] [nm],temperature up to which the nanoparticles are stable ([2]; 25 μM in PBS) [°C],further results
G(VPGVG VPGAG VPGAG)64Y [V2A192],47.2,−5.8 °C/log10(μM),55.9,around 47 °C,soluble,do not exhibit any signs of nanoassembly,5 nm,–,–,–,–,–
"Met-Asp-Trp-Phe-Lys-Ala-Phe-Tyr-Asp-Lys-Val-Ala-Glu-Lys-Phe-Lys-Glu-Ala-Phe-Leu-FITC [Free L4F, reference compound]",–,–,–,–,–,–,–,0.12,12,–,–,–
MDWFKAFYDKVAEKFKEAFGLVPRGS G(VPGVG VPGAG VPGAG)64Y [L4F-V2A192],34.3,−1.3 °C/log10(μM),36.2,about 34 °C,–,form nanoparticles,42 nm and ~50 nm,–,–,42,34,–
G(VPGAG)192Y [A192],61.9,−9.2 °C/log10(μM),74.9,~60 °C,soluble,do not exhibit any signs of nanoassembly,5 nm,–,–,–,–,–
MDWFKAFYDKVAEKFKEAFGLVPRGS G(VPGAG)192Y [L4F-A192],45.8,−2.6 °C/log10(μM),49.6,–,nanoparticle,form nanoparticles,50 nm and ~50 nm,0.37,26,50,46,"depression of transition temperature below the parent ELP ([1]; at 25 μM): 14 °C; temperature of phase separation / transition temperature ([1]; at 25 μM, optical density, PBS): above 47 °C; nanoparticle radius, negative TEM, unfiltered ([4]; 25 μM, 2 % uranyl acetate stain, unfiltered): 41 ± 16 nm; vesicle radius, cryo-TEM, filtered ([4]; 25 μM, filtered through 0.2 μm): 43 ± 17 nm and 43 nm; vesicle radius, cryo-TEM, unfiltered ([4]; 25 μM, unfiltered): 36 ± 13 nm; membrane thickness, cryo-TEM, filtered ([4]; 0.2 um filtered, n = 8): 6.8 ± 0.7 nm and 6.8 nm; membrane (wall) thickness, cryo-TEM, unfiltered ([4]; unfiltered, n = 18): 8.4 ± 1.3 nm and 8.4 nm; plasma half-life (approximate) [3]: approximately 1 hr; volume of distribution relative to free L4F peptide [3]: approximately twice; polydispersity ([2]; 25 μM in PBS, 37 °C): 9 nm"
